Nine molecules from ChEMBL document CHEMBL3102710, “Design, synthesis, and evaluation of fimbrolide-nitric oxide donor hybrids as antimicrobial agents” (J Med Chem, 2013) can be followed below.

Activity calls are given as the source filed them. Unless noted, no cut-off for these calls is given here.

Series [1] concerns Pseudomonas aeruginosa. Description: Antibacterial activity against Pseudomonas aeruginosa MH602 harboring lasB promoter fused with GFP-ASV assessed as growth inhibition at 266 uM measured every 30 mins by GFP-ASV reporter gene assay. Particulars: MH602, 0.5 h, read-out: GI. The series is classed as organism-based. In general terms: A reporter such as luciferase makes a cellular process visible.

For series [2], the system named is Pseudomonas aeruginosa. As to the kind of experiment: Antibacterial activity against Pseudomonas aeruginosa assessed as growth inhibition at 500 uM after 2 hrs by GFP reporter gene assay. The series is classed as organism-based. Particulars: in vivo.
Series [3] relates to Pseudomonas aeruginosa. Description: Induction of nitric oxide-dependent nirS gene expression in Pseudomonas aeruginosa at 500 uM incubated for 2 hrs under dark condition by GFP reporter gene assay relative to untreated control. The series is classed as functional.
Series [4] can be described thus: Induction of nitric oxide release in PBS buffer supplemented with L-cysteine, xanthine, xanthine oxidase assessed as nitrite release at 250 to 500 uM after 1 hr by Griess assay. The series is classed as physicochemical. In short, it runs like this: (§1)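 Total NO release was quantified as nitrite with Griess reagent, which detects nitrite at ≥1 μM. Because of that limit, compounds were added at 250 μM and 500 μM.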
Background: The Griess reaction detects nitrite, a stable product of nitric oxide.

Series [5] deals with Pseudomonas aeruginosa. As to the kind of experiment: Antibacterial activity against Pseudomonas aeruginosa PAO1 MH602 harboring lasB promoter fused with GFP-ASV assessed as growth inhibition at 88 uM measured every 30 mins by GFP-ASV reporter gene assay. The series is classed as organism-based. Particulars: for Activity: pseudomonas aeruginosa, in vivo, 0.5 h, 88 µM. The essentials:
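Cell growth of the PAO1 PlasB::gfp(ASV) reporter strain tracked as OD600 every half hour during compound incubation, alongside GFP readings. Growth is compared against the untreated control.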

Series [6] can be described thus: Inhibition of quorum sensing system in Pseudomonas aeruginosa PAO1 MH602 harboring lasB promoter fused with GFP-ASV assessed as reduction in GFP-ASV reporter protein expression measured every 30 mins. The essentials:
(§2)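 P. aeruginosa PAO1 carrying a PlasB::gfp(ASV) fusion plasmid, which makes its own AHL signals, incubated with compounds at 88.8, 29.6, 9.9, 3.3 or 1.0 μM. GFP fluorescence (RFU) read every half hour. Percent QS inhibition is the percent RFU difference between sample and untreated control, taken at the time point when control fluorescence peaks.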

The nature of series [7]: Inhibition of quorum sensing system in Pseudomonas aeruginosa PAO1 MH602 harboring lasB promoter fused with GFP-ASV assessed as reduction in GFP-ASV reporter protein expression at 3.2 uM measured every 30 mins relative to control. The essentials:
as §2

Series [8] in a line: Inhibition of quorum sensing system in Pseudomonas aeruginosa PAO1 MH602 harboring lasB promoter fused with GFP-ASV assessed as reduction in GFP-ASV reporter protein expression at 9.8 uM measured every 30 mins relative to control. The essentials:
as §2

Series [9] can be described thus: Inhibition of quorum sensing system in Pseudomonas aeruginosa PAO1 MH602 harboring lasB promoter fused with GFP-ASV assessed as reduction in GFP-ASV reporter protein expression at 29 uM measured every 30 mins relative to control. In short, it runs like this: as §2
Series [10] can be described thus: Inhibition of quorum sensing system in Pseudomonas aeruginosa PAO1 MH602 harboring lasB promoter fused with GFP-ASV assessed as reduction in GFP-ASV reporter protein expression at 88 uM measured every 30 mins relative to control. The essentials:
as §2

Series [11] is described as follows: Inhibition of quorum sensing system in Pseudomonas aeruginosa PAO1 MH602 harboring lasB promoter fused with GFP-ASV assessed as reduction in GFP-ASV reporter protein expression at 266 uM measured every 30 mins relative to control.
Series [12] concerns Pseudomonas aeruginosa. As to the kind of experiment: Antibacterial activity against Pseudomonas aeruginosa PAO1 assessed as inhibition of biofilm formation at 150 uM after 6 hrs by crystal violet staining assay relative to control. The series is classed as functional. Conditions: for inhibition at 150 µM: PAO1, 6 h.
Series [13] relates to Pseudomonas aeruginosa. As to the kind of experiment: Antibacterial activity against Pseudomonas aeruginosa PAO1 assessed as growth inhibition at 150 uM after 6 hrs. The series is classed as organism-based. Conditions: in vivo.
Series [14] in a line: Induction of nitric oxide release in PBS buffer supplemented with L-cysteine, xanthine, xanthine oxidase assessed as nitrite release at 250 to 500 uM after 24 hrs by Griess assay. The series is classed as physicochemical. The essentials:
as §1

The nature of series [15]: Induction of nitric oxide release in PBS buffer supplemented with L-cysteine, xanthine, xanthine oxidase assessed as nitrite release at 500 uM after 1 hr by Griess assay. The series is classed as physicochemical. In short, it runs like this:
as §1

Consider `CCCC(O[N+](=O)[O-])C1=CC(=C(Br)Br)OC1=O` (stereo unspecified), for which the inhibition at 266 µM in the series on Pseudomonas aeruginosa [1] is above 15%. Moreover, the Activity result is “Non-toxic” with Pseudomonas aeruginosa [2], 1 µM in series [4], “Non-toxic” in the series on Pseudomonas aeruginosa [5] and “Non-toxic” in the series with Pseudomonas aeruginosa [13]. In addition, the outcome in the series on Pseudomonas aeruginosa [3] was inactive. The inhibition result in series [6] is “Dose-dependent effect”; in series [8], 22.4%; in series [9] it was 39.9%; in series [10], 71.4%; in series [11], 91.1%. For the same molecule, the inhibition entry in series [7] was “inactive”. Also, the inhibition at 150 µM in the series on Pseudomonas aeruginosa [12] was 70%.
In the case of `CCCCCCCCCCCC(OC(=O)CC(=O)N1CCN(/[N+]([O-])=N/OC)CC1)C1=CC(=C(Br)Br)OC1=O` (stereo unspecified), the Activity entry in [14] is given as “Not Active”; with Pseudomonas aeruginosa [5], “Non-toxic”. The inhibition result is “Dose-dependent effect” in series [6] and 40.9% in [11]. The inhibition entry (in series [7]; in series [8]; in series [9]; in [10]; in the series on Pseudomonas aeruginosa [12]) was “inactive” throughout.
In the case of `CCCC(OC(=O)CO/N=[N+](\[O-])N1CCN(C(=O)OCC)CC1)C1=CC(=C(Br)Br)OC1=O` (stereo unspecified), the Activity entry is “Not Active” in series [14] and “Non-toxic” in the series on Pseudomonas aeruginosa [5]. Further, the inhibition result was “Dose-dependent effect” in [6]; 4% in series [8]; 22.8% in [9]; 41.5% in [10]; 65.9% in series [11]. The inhibition entry (in [7]; in the series with Pseudomonas aeruginosa [12]) was “inactive” each time.
Turning to `CC(O[N+](=O)[O-])C1=CC(=C(Br)Br)OC1=O` (stereo unspecified), the inhibition at 266 µM with Pseudomonas aeruginosa [1] was above 15%. Also, in the series with Pseudomonas aeruginosa [2], the Activity entry was “Toxic”. In addition, the result in the series on Pseudomonas aeruginosa [3] was inactive. For the same molecule, the inhibition at 88 µM in the series with Pseudomonas aeruginosa [5] (Pseudomonas aeruginosa, PAO1 MH602, 0.5 h, read-out: GI) is above 15%. Moreover, the inhibition result in [6] is “Dose-dependent effect”; in [9], 29%; in [10], 70.4%; in [11] it was 94.3%. The inhibition entry in series [7] and in series [8] was “inactive” throughout. In addition, the inhibition entry in the series on Pseudomonas aeruginosa [12] was “Active”.
Regarding `CCCCCC(O[N+](=O)[O-])C1=CC(=C(Br)Br)OC1=O` (stereo unspecified), the Activity result was “Non-toxic” in the series with Pseudomonas aeruginosa [2], 1 µM in [4], “Non-toxic” in the series on Pseudomonas aeruginosa [5] and “Non-toxic” in the series with Pseudomonas aeruginosa [13]. In addition, in the series with Pseudomonas aeruginosa [3], the result was inactive. For the same molecule, the inhibition result in series [6] was “Dose-dependent effect”; in series [9] it was 32.5%; in [10] it was 56.4%; in [11], 73.1%. Moreover, the inhibition entry in series [7] and in series [8] was “inactive” in each case. Further, the inhibition at 150 µM in the series on Pseudomonas aeruginosa [12] was determined as 70%.
Regarding `CCCC(OC(=O)CO[N+](=O)[O-])C1=CC(=C(Br)Br)OC1=O` (stereo unspecified), the Activity result was “Non-toxic” in the series with Pseudomonas aeruginosa [2], 29 µM in series [15] and “Non-toxic” in the series on Pseudomonas aeruginosa [5]. For the same molecule, the “fold change (FC)” value with Pseudomonas aeruginosa [3] is reported as 2.5. Besides, the inhibition entry was “Dose-dependent effect” in [6]; 23.2% in series [8]; 49.6% in [9]; 72.9% in [10]; 88% in [11]. The inhibition entry in [7] was “inactive”. Moreover, the inhibition at 150 µM with Pseudomonas aeruginosa [12] stood at 61%.
Take `CCCC(SC(=O)CCO[N+](=O)[O-])C1=CC(=C(Br)Br)OC1=O` (stereo unspecified): the Activity result in the series with Pseudomonas aeruginosa [2] is “Non-toxic”; in series [4] it was 1 µM; with Pseudomonas aeruginosa [5], “Non-toxic”. In addition, in the series with Pseudomonas aeruginosa [3], the “fold change (FC)” value was 2. Further, the inhibition result in series [6] is “Dose-dependent effect”; in series [9], 33.6%; in series [10] it was 51.5%; in series [11], 72.3%. For the same molecule, the inhibition result in [7] and in [8] was “inactive” each time.
As to `CCCCCCCCCCCC(O[N+](=O)[O-])C1=CC(=C(Br)Br)OC1=O` (stereo unspecified), the Activity entry in the series with Pseudomonas aeruginosa [2] is “Non-toxic”; in series [15] it was 17.9 µM; with Pseudomonas aeruginosa [5] it was “Non-toxic”. In the series with Pseudomonas aeruginosa [3], the outcome was inactive. The inhibition entry in series [6] is “Dose-dependent effect”; in series [10], 29%; in [11], 67.3%. Also, the inhibition entry in series [7], in [8] and in series [9] was “inactive” throughout. The inhibition at 150 µM with Pseudomonas aeruginosa [12] was 73%.
Regarding `CCCC(OC(=O)CCCCCCCO[N+](=O)[O-])C1=CC(=C(Br)Br)OC1=O` (stereo unspecified), the Activity entry in the series with Pseudomonas aeruginosa [2] was “Non-toxic”; in series [4], 1 µM; in the series on Pseudomonas aeruginosa [5] it was “Non-toxic”. Further, the result in the series with Pseudomonas aeruginosa [3] was inactive. Moreover, the inhibition result in [6] is “Dose-dependent effect”; in [10] it was 12.9%; in series [11] it was 40.6%. Further, the inhibition entry in series [7], in series [8] and in series [9] was “inactive” throughout.
